Compound activity as filed in PubChem.
LANA-H2A inh: blocks KSHV LANA binding to histone H2A/H2B. Q9QR71. cell-free LANA-H2A/H2B peptide, fluorescence polarization. inhibition, % (no concentration beside the values). 320,000 tested, 0.6% active; in the data active = inhibition mostly above about 10%, no sharp cut-off; inactive = mostly below about 6.7%
EBNA-1 inh: blocks EBNA-1 binding to DNA | EBNA-1 DNA binding, fluorescence polarization | inhibition, % at 14.8 µM | 300,000 tested, 0.34% active | AID 1950; in the data active = inhibition above about 28%
Bfl-1 A1 inh: inhibitors of the anti-apoptotic protein A1, read as caspase activation | MEF A1-2A-BIM cells, Caspase-Glo 3/7 luminescence, 3 h; percent of clofoctol response, vehicle zero | caspase activation, % (test concentration not listed) | 330,000 tested, 0.066% active | AID 2462;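 active = over half of replicate activation scores above 10%, or exactly half above 10 with the replicate mean above 10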
ZTA DNA inh: ZTA (EBV) inhibition in EBNA-1 counter-screen; P03206; ZTA-DNA binding, fluorescence polarization; inhibition, % at 11 µM; 320,000 tested, 0.15% active; AID 2234; in the data active = inhibition above about 33%
Target sequence (P03206 whole entry, looked up): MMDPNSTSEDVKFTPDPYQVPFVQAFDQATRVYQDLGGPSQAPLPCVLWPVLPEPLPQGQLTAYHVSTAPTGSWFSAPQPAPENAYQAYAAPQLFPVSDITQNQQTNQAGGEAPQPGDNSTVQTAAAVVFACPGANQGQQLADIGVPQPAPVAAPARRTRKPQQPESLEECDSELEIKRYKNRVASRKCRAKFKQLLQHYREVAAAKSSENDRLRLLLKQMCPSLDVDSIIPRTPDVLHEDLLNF
CSN deneddyl inh: inhibitors of human CSN-mediated cullin deneddylation; inhibition, % at 12.5 µM; AID 651999; Q92905; Purified CSN, SCF-Nedd8-OG deneddylation, fluorescence polarization; 360,000 tested, 0.38% active;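 active = pattern-corrected inhibition above about 35%, with an unprinted fluorescence ratio check between 0.5 and 1.5, limit read from the data, passing the limit was not always enough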;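 note: 0% = enzyme with substrate and 100% = substrate without enzyme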
Target sequence (Q92905 whole entry, looked up, one chain of several): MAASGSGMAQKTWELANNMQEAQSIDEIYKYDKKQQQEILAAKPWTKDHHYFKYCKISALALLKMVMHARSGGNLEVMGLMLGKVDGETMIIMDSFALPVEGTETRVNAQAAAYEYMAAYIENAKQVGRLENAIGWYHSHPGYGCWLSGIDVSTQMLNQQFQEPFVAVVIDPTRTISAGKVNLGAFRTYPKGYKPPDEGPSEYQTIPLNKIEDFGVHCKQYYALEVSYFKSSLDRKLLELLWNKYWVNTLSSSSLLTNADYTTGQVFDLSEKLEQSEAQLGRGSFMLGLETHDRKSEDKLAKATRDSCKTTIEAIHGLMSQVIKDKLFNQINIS
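Detection – fluorescence polarization · System – HEK293T-derived human Csn5 enzyme · Controls – substrate-only high control, full reaction low control · Timing – 90 min, room temperature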
HNF4A DNA FP: change in binding of human HNF4 alpha to DNA | P41235 | HNF4a-FITC DNA binding, fluorescence polarization, 1 h | activity change, % at 10 µM | 360,000 tested, 0.3% active | AID 1224865; in the data active = activity change above about 30%, passing the limit was not always enough
* marks the source's active call; other numbers are inactive results; nt = not tested or not shown; + = active, no number; ! = not active in a repeat. Rows were chosen to be rich in hits. Some 1.5% of all compounds tested hit in one or more screens of this group.

SMILES | LANA-H2A inh | EBNA-1 inh | Bfl-1 A1 inh | ZTA DNA inh | CSN deneddyl inh | HNF4A DNA FP
COc1ccc(CNS(=O)(=O)c2cc3c4c(c2)C(C)C(=O)N4CCC3)cc1 (stereo not drawn) | 3 | 9 | -1 | 17 | -6 | -2
Cc1cccnc1Nc1nc(-c2ccccc2)cs1 | 23* | -5 | -7 | 0 | 1 | -1
N#C/C(=C\c1ccc(OC(=O)c2ccc(Cl)s2)cc1)c1nc2ccccc2[nH]1 | 4 | 12 | -6 | -14 | 4 | -7
CCn1c(SCC(=O)NC(=O)NCc2ccco2)nc2sc(C)c(C)c2c1=O | 0 | 28* | -1 | -11 | 31 | 0
COc1ccc(N=CC2=C(Nc3ccc(OC)cc3)c3c(C)nn(-c4ccccn4)c3CC2)cc1 | 60* | -7 | 0 | -10 | nt | nt
COc1ccc(N/N=C(/C)c2cnnc(-c3ccccc3)n2)cc1 | 1 | 8 | -1 | 20 | 26 | 46*
NC(=S)c1cc2ccc(O)cc2oc1=O | nt | nt | nt | nt | 46* | 34
NC(=O)c1c(NC(=O)CSc2nnc(-c3ccco3)n2-c2ccccc2)sc2c1CCC2 | 3 | 14 | 0 | 17 | 36* | -13
O=c1cc(CN2CCCCCC2)nc2sccn12 | + | -4 | -1 | -1 | -1 | -2
Cc1ccc(Nc2nc(-c3ccc(C)cc3)c(CC(=O)O)s2)cc1 | 0 | -8 | 0 | 4 | 65* | 16
Nc1nc(-c2ccc(Oc3ccccc3)cc2)c(CC(=O)O)s1 | -2 | nt | 0 | nt | 42* | 11
CSc1ncccc1C(=O)Nc1cccc(S(=O)(=O)N(C)c2ccccc2)c1 | 0 | nt | -1 | 3 | 1 | 1
CC(C(=O)Nc1ccc(S(=O)(=O)N2CCCC2)cc1)N1CCN(C(=O)c2ccco2)CC1 (stereo not drawn) | -3 | 2 | -1 | 9 | -4 | 0
COc1ccc(OC(=O)N2CCOCC2)cc1 | 4 | -1 | 0 | 11 | 4 | 0
Cc1cc(NC(=O)c2cc(-c3ccccn3)nc3ccc(Br)cc23)no1 | 5 | 9 | 1 | 12 | 44* | 4
CCOC(=O)Cc1csc(SCC(=O)Nc2sc3c(c2C(N)=O)CCC3)n1 | 0 | 1 | 0 | 9 | 37* | -15
CCCCn1c(N)c(S(=O)(=O)c2ccc(C)cc2)c2nc3ccccc3nc21 | -4 | -1 | 0 | 5 | 39* | 5
CN1CCc2c(sc3c2C(=O)NC(c2cccc(OC(=O)c4cccs4)c2)N3)C1 (stereo not drawn) | -3 | -1 | 0 | -2 | 36* | 34*
CCC1Nc2ccccc2-c2nnc(SC)nc2O1 (stereo not drawn) | 3 | 5 | 1 | 14 | 8 | -2
COc1ccc(C=C2C=C(C(C)(C)C)C(=O)C(C(C)(C)C)=C2)cc1OC | 0 | -7 | 11* | -13 | 8 | -3
O=C(COC(=O)c1ccc(F)cc1F)Nc1ccc(Cl)cn1 | 25* | nt | 0 | -9 | 0 | -4
O=C(CSc1nc(=O)n(CCCN2CCOCC2)c2c1CCCC2)Nc1cccc(Cl)c1 | -12 | 0 | 0 | 6 | 0 | -1
CCC1(CC)NC(=O)N(CC(=O)Nc2ccc(S(=O)(=O)N3CCOCC3)cc2)C1=O | -2 | -19 | 0 | 0 | 8 | 0
COc1ccc2c(c1)c(=O)oc1c(C)c(OCC(=O)N3CCc4ccccc4C3)ccc12 | -1 | 5 | 0 | 5 | 36* | -9
CCCCn1c(N)c(N(Cc2ccccc2OC)C(=O)CN2C(=O)NC(C)(c3ccccc3)C2=O)c(=O)[nH]c1=O (stereo not drawn) | -8 | -1 | 0 | -19 | 0 | 0
SMILES | LANA-H2A inh | EBNA-1 inh | Bfl-1 A1 inh | ZTA DNA inh | CSN deneddyl inh | HNF4A DNA FP
Cc1ccc(C(=O)NC(=S)NNC(=O)COc2ccccc2C)cc1 | -6 | 3 | -1 | -9 | -8 | 27*
CCc1ccc(S(=O)(=O)/N=C2\C=C(NS(=O)(=O)c3ccccc3)C(=O)c3ccccc32)cc1 | nt | nt | nt | nt | 6 | 0
C#CCn1c(=NC(=O)c2ccc(Br)s2)sc2cccc(OC)c21 | 1 | 5 | -1 | 11 | 9 | 2
CCOC(=O)C1=C(CSc2nc(CC)c(C)cc2C#N)OC(N)=C(C#N)C1c1ccccc1 (stereo not drawn) | 1 | 3 | 0 | 18 | 0 | 3
O=C(CCN1C(=O)S/C(=C\c2cccs2)C1=O)Nc1nccs1 | 0 | 5 | 0 | -1 | 1 | 4
CCOc1ccc(S(=O)(=O)NCCc2ccccn2)cc1 | 2 | nt | 0 | nt | -2 | -2
COc1ccc(NS(=O)(=O)c2cc([N+](=O)[O-])ccc2N/N=C/c2c(C)[nH]c3ccccc23)cc1 | nt | nt | nt | nt | 18 | 77*
COCC(=O)N1CCC(Oc2ccc(C(=O)N(C)CCCC3CCCC3)cc2)CC1 | 16* | -4 | 1 | -3 | -1 | 0
CC(OC(=O)c1cccc(-n2cnnn2)c1)C(=O)Nc1cccc(Cl)c1 (stereo not drawn) | -6 | -3 | 0 | 0 | 1 | 1
Cn1c(N)c(C(=O)CSc2nnc(-c3c[nH]c4ccccc34)n2C2CC2)c(=O)[nH]c1=O | 7 | nt | 0 | 11 | 35* | -2
COc1ccc2cc(CN(Cc3ccco3)C(=S)NCC3CCCO3)c(=O)[nH]c2c1 (stereo not drawn) | 3 | 3 | 0 | -19 | -6 | -1
CNCCC(Oc1ccc(C(F)(F)F)cc1)c1ccccc1 (stereo not drawn) | 13* | 8 | -1 | -1 | -1 | 0
O=S(=O)(c1ccc(F)cc1)N1CCc2ccccc21 | -11 | 6 | 0 | -11 | 48* | 76*
COc1ccc(/C(N)=N/OC(=O)N2CCOCC2)cc1 | 14* | -4 | 0 | 13 | 4 | -1
CCN(CC)CCCNC(=O)c1ccc(S(=O)(=O)Nc2ccc(C)c(C)c2)cc1 | -7 | nt | 0 | 0 | -2 | 0
Cc1ccc2oc(=O)c(/C=C(\O)c3ccco3)nc2c1 | 4.3* | -2 | 0 | -8 | -3 | 41*
COc1ccc(C(=O)/C=C/C(=O)N(CC(=O)NC2CCCCC2)Cc2cccs2)c(O)c1 | -1 | -2 | 26* | 6 | 7 | -6
Cc1ccc(C)c(-n2ccnc2SCC(=O)c2c(N)n(C3CC3)c(=O)[nH]c2=O)c1 | + | nt | 0 | -23 | -4 | 0
CN1CCc2nc(NC(=O)c3cccc(S(=O)(=O)N4CCc5ccccc54)c3)sc2C1 | 1 | 3 | 1 | 2 | 41* | 50*
CCCCN(C(=O)C(C)N1C(=O)c2ccccc2C1=O)c1c(N)n(CCCC)c(=O)[nH]c1=O (stereo not drawn) | 2 | nt | -1 | 4 | -3 | 5
CCc1cc(=O)oc2cc3occ(-c4ccc(OC)c(F)c4)c3cc12 | -3 | 23 | 0 | -6 | 37* | 30
CC1=NN(C(N)=S)C(=O)C1N=Nc1cccc(Cl)c1C (stereo not drawn) | 1 | 6 | -11 | 7 | 3 | -5
CC(C)c1onc(C(=O)N2CCCCCC2)c1[N+](=O)[O-] | 33* | 3 | 0 | -4 | -1 | 0
CCCNC(=O)COC(=O)c1ccccc1OCc1ccc(Cl)cc1 | 4 | -3 | 1 | -19 | 5 | -2
O=C(Nc1sc2c(c1C(=O)O)CCC2)c1ccco1 | 3 | 14 | 0 | 5 | -3 | -5
CCN(CC)c1ccc(SS(=O)(=O)O)cc1 | 35*! | -4 | 1 | -1 | -1 | 0
